Results of several laboratories.
Protocols differ between the studies behind these lines.

| Structure (SMILES) | target or system | assay | system | conditions | measurement | value |
| --- | --- | --- | --- | --- | --- | --- |
| O=C(COc1ccc(Cl)cc1)NC12CC(c3nnc([C@H]4C[C@@H](OC(F)(F)F)C4)o3)(C1)C2 | – | – | human, plasma | oral, 100 mg, single dose, fasted, healthy volunteers | Cmax | 1180 nM |
| CC(C)n1c(C2CCNCC2)nc2c([N+](=O)[O-])c(Br)c(Br)cc21 | – | – | human, plasma | oral, 100 mg, patients | Cmax | 73.2 ng/mL |
| COc1ccc(NC(=O)NCc2cn(Cc3ccccc3C)nn2)cc1 | L02 | cell growth or viability, CCK-8 | – | 50 µM, 72 h | viability | 124% |
| O=C(Nc1ccc(Cl)cc1)Nc1cccc(-c2cn(Cc3ccc(Cl)cc3)nn2)c1 | L02 | cell growth or viability, CCK-8 | – | 50 µM, 72 h | viability | 102% |
| COc1ccc2c(c1)CN(C(=O)CCN1CCC(Cc3ccccc3)CC1)CC[S@@+]2[O-] | – | – | male human, plasma | intravenous, 0.4 mg/kg, healthy volunteers | Cmax | 1080 ng/mL |
| O=C(Nc1ccc(Cl)cc1)Nc1ccc(-c2cn(Cc3cccc(Cl)c3)nn2)cc1 | L02 | cell growth or viability, CCK-8 | – | 50 µM, 72 h | viability | 92.6% |
| COc1ccc(NC(=O)Nc2cccc(-c3cn(Cc4cccc(Cl)c4)nn3)c2)cc1 | L02 | cell growth or viability, CCK-8 | – | 50 µM, 72 h | viability | 123% |
| O=C(Nc1ccc(-c2cn(Cc3ccc(Cl)cc3)nn2)cc1)Nc1ccccc1Br | L02 | cell growth or viability, CCK-8 | – | 50 µM, 72 h | viability | 113% |
| COc1ccc(NC(=O)Nc2ccc(-c3cn(Cc4cccc(Cl)c4)nn3)cc2)cc1 | L02 | cell growth or viability, CCK-8 | – | 50 µM, 72 h | viability | 114% |
| CNC(C)(C)COCC(=O)N1CCC[C@H](C(=O)NCc2nc(-c3ccc(C(F)(F)F)cc3)cs2)C1 | – | – | Caco-2 | – | efflux ratio | 180 |
| O=C(Nc1ccc(Cl)cc1)Nc1cccc(-c2cn(Cc3cccc(Cl)c3)nn2)c1 | L02 | cell growth or viability, CCK-8 | – | 50 µM, 72 h | viability | 71.8% |
| COc1ccc(-c2c(Nc3ccccn3)[nH]c3c(C4=CCCCC4)c(-c4ccccc4)nn3c2=O)cc1 | – | – | human, plasma | oral, 200 mg twice daily, multiple doses, patients | Cmax | 13600 ng/mL |
